For orientation: viability means a read-out of living cells in per cent, often relative to untreated cells. A word on the inhibition: it is the drop in the measured response relative to a control, in per cent.

Assay [1] in a line: reducers of endogenous Her2 protein level, primary screen, SKBR3 breast tumor cells, AlphaScreen, ATP viability (AID 461;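 active = Her2 level under about 52% in both replicate screens, with viability over 70% of control, limit read from the data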;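 for Her2 level: lower value means less Her2 protein in the cells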;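 for viability: percent of carrier control wells set as 100% viability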). The following applies: 18-24 h, measured here: SKBR3 viability, ATP luminescence, at 10 µM.
The target of assay [2] is Receptor tyrosine-protein kinase erbB-2 (Homo sapiens) (UniProt P04626). The assay is described as above. The following applies: 18-24 h, at 10 µM, stronger effect = lower value.
The nature of assay [3]: SK-BR-3 cell growth inhibitors, pilot screen, 24 h, human (AID 572;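 active = viability at or below 10% of carrier control in both of two separate runs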;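 note: compound exposure lasted between 18 and 24 h rather than exactly 24 h; 100% = carrier-treated control wells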). The following applies: SK-BR-3 viability, CellTiter-Glo luminescence, at 10 µM, stronger effect = lower value. In general terms: Cellular ATP, detected with luciferase, serves as a proxy for viable cell number.
A short description of assay [4]: HUVEC growth inhibition – cell-based, human, primary screen (AID 575;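 active = viability at or below 30% in both replicate assays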;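 note: 100% = median of untreated cell wells with 0.1% DMSO on each plate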). The note with it: HUVEC proliferation, CellTiter-Glo luminescence, 72 h; at 10 µM; stronger effect = lower value. The method, boiled down: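 Assay system: Primary human umbilical vein endothelial cells | Quantity: 1250 cells per well | Medium: Supplemented EBM, 2% fetal bovine serum | Detection: CellTiter-Glo luminescence measuring cellular ATP | Read-out: % viability vs DMSO wells | Plate: Collagen-coated 384-well format | Times: 72 h exposure, 37 °C, 5% CO2, 30 min RT equilibration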

Assay [5] is described as follows: growth inhibitors of H69AR lung tumor, primary screen, human, duplicate replicates (AID 580;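 active = viability at or under a set limit in both replicates, limit being median viability minus 3 SD, cut at about 48% in these data, passing the limit was not always enough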;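 note: 100% = mean luminescence of untreated wells and 0% = no signal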). The following applies: H69AR lung tumor cells viability, ATP luminescence, 72 h; at 10 µM; stronger effect = lower value.
The nature of assay [6]: reversal of MRP1-mediated doxorubicin resistance, pilot screen, H69AR cells, doxorubicin co-treatment (AID 601;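 active = viability loss from added drug above about 55%, and viability with drug at most 40%, in both replicates, limit read from the data, passing the limit was not always enough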). The note with it: CellTiter-Glo, 72 h, at 10 µM; for differential viability (reversal): stronger effect = higher value.
A short description of assay [7]: 384-well plate pilot, post-Golgi transport modulator project, inhibition of yeast transport mutant growth (AID 636; in the data active = inhibition above about 31%). The following applies: absorbance 615 nm, about 18 h, stronger effect = higher value.
A short description of assay [8]: growth suppression of yeast trafficking mutant, preliminary HTS, modulators of trafficking downstream of Golgi apparatus project, 1536-format plate, OD 615 nm (AID 637). The note with it: yeast transport mutant growth, absorbance 615 nm, 18 h; stronger effect = higher value.
Setting [9] is: H69AR cells + 2 uM doxorubicin, measured here: viability with 2 uM doxorubicin, stronger effect = lower value.
Setting [10] is: H69AR cells, compound alone cytotoxicity.

The source made the active and inactive calls. Cut-off read from the data, not from the text of the source, unless noted: active = inhibition above about 30%; inactive = the rest.

Sequence of Receptor tyrosine-protein kinase erbB-2 (Homo sapiens) (P04626 whole entry, looked up): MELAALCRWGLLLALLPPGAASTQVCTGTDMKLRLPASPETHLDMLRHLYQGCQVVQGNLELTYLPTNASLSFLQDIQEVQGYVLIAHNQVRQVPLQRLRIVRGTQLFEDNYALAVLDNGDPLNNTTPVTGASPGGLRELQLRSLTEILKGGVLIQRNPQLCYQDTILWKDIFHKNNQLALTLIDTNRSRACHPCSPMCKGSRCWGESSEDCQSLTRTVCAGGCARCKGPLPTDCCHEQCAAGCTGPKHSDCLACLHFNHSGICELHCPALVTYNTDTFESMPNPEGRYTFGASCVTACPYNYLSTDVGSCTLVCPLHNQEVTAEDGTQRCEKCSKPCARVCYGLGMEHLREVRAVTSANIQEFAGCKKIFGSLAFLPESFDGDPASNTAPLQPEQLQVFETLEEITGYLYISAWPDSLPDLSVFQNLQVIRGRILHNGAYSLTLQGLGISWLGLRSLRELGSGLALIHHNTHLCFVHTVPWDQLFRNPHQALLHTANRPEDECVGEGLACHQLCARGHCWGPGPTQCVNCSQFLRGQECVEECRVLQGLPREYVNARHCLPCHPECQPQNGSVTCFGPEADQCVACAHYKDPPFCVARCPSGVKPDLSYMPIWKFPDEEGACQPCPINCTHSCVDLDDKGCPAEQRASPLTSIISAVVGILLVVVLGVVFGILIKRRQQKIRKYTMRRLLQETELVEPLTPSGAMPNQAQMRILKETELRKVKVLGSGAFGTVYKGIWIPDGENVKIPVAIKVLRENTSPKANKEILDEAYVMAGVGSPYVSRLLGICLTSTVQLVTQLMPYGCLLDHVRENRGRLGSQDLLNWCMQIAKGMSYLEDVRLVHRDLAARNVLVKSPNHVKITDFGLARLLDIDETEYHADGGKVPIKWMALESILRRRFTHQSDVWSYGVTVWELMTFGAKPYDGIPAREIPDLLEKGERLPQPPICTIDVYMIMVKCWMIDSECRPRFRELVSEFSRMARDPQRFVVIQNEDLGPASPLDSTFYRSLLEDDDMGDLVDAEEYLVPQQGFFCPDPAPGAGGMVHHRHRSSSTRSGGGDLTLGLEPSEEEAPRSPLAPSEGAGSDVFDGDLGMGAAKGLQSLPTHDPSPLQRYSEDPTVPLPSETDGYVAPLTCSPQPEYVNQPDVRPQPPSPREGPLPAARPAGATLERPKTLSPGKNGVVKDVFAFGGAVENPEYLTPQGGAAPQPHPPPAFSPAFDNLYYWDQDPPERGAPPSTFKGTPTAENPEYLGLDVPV

Take `CC(C)C(NC(=O)OCc1ccccc1)C(=O)OCC(=O)NCc1ccco1` (stereo not given): the viability was 100% in assay [1]; 100% (inactive) in assay [3]; 86.2% (inactive) in assay [4]; 85.3% (inactive) in assay [5]; 77.6% in assay [6] (setting [9]); 85.3% in assay [6] (setting [10]). In assay [2], the Her2 level was 108% (inactive). In assay [6] (H69AR cells + 2 uM doxorubicin), the differential viability (reversal) is 7.68% (inactive). Also, the inhibition was -1.18% (inactive) in assay [7] and -11.3% (inactive) in assay [8].
On to `COc1cccc(OC)c1OCCNCCO`, for which the viability in assay [1] was 126%; in assay [3] it was 126% (inactive); in assay [4], 85.7% (inactive); in assay [5], 96% (inactive); in assay [6] (setting [9]) it was 84.8%; in assay [6] (setting [10]) it was 96%. Also, in assay [2], the Her2 level was 98% (inactive). The differential viability (reversal) in assay [6] (H69AR cells + 2 uM doxorubicin) was 11.2% (inactive). In addition, the values for the inhibition in assay [7] and in assay [8] were -1.82% (inactive) and 0.33% (inactive), respectively.
For the compound `Cc1cc(C)cc(OCCCC(=O)O)c1`, the viability is 114% in assay [1]; 114% (inactive) in assay [3]; 67.9% (inactive) in assay [4]; 95.3% (inactive) in assay [5]; 91.8% in assay [6] (setting [9]); 95.3% in assay [6] (setting [10]). Besides, in assay [2], the Her2 level was 97% (inactive). For the same compound, in assay [6] (H69AR cells + 2 uM doxorubicin), the differential viability (reversal) is 3.5% (inactive). The inhibition in assay [7] was -5.6% (inactive); in assay [8], -0.16% (inactive).
`Cc1ccc(CCC(=O)Nc2ccc(S(N)(=O)=O)cc2)o1`: the viability in assay [1] is 87.5%; in assay [3], 87.5% (inactive); in assay [4], 98.4% (inactive); in assay [5] it was 109% (inactive); in assay [6] (setting [9]), 101%; in assay [6] (setting [10]) it was 109%. Moreover, the Her2 level in assay [2] was 116% (inactive). Besides, the differential viability (reversal) in assay [6] (H69AR cells + 2 uM doxorubicin) was 7.87% (inactive). Also, the inhibition in assay [7] is 1.33% (inactive); in assay [8], 6.23% (inactive).
With `C=Cn1nc(C)c2ccccc2c1=O`, the viability was 112% in assay [1]; 112% (inactive) in assay [3]; 105% (inactive) in assay [4]; 90.1% (inactive) in assay [5]; 85.2% in assay [6] (setting [9]); 90.1% in assay [6] (setting [10]). For the same compound, the Her2 level in assay [2] was 117% (inactive). The differential viability (reversal) in assay [6] (H69AR cells + 2 uM doxorubicin) was 4.88% (inactive). In addition, the inhibition was -3.33% (inactive) in assay [7] and -7.83% (inactive) in assay [8].
In the case of `O=C(CS(=O)(=O)Cc1ccccc1)N1CCc2ccccc2C1`, the viability is 94.5% in assay [1]; 94.5% (inactive) in assay [3]; 86.4% (inactive) in assay [4]; 101% (inactive) in assay [5]; 89.4% in assay [6] (setting [9]); 101% in assay [6] (setting [10]). For the same compound, in assay [2], the Her2 level was 94.5% (inactive). Moreover, the differential viability (reversal) in assay [6] (H69AR cells + 2 uM doxorubicin) is 11.5% (inactive). Also, the figures for the inhibition in assay [7] and in assay [8] were -5.6% (inactive) and -1.61% (inactive), respectively.
In the case of `Cc1cccc(OCC(=O)N2CCC(N3CCCCCC3)CC2)c1`, the viability was 95.5% in assay [1]; 95.5% (inactive) in assay [3]; 97.1% (inactive) in assay [4]; 106% (inactive) in assay [5]; 98.8% in assay [6] (setting [9]); 106% in assay [6] (setting [10]). Further, the Her2 level in assay [2] is 126% (inactive). Also, the differential viability (reversal) in assay [6] (H69AR cells + 2 uM doxorubicin) is 7.21% (inactive). The inhibition in assay [7] is -1.45% (inactive); in assay [8], -6.07% (inactive).
For `O=C(Nc1ccc2c(c1)OCCO2)C1CCCN(S(=O)(=O)c2cnc[nH]2)C1` (stereo not given), the viability in assay [1] is 82.5%; in assay [3], 82.5% (inactive); in assay [4] it was 100% (inactive); in assay [5] it was 94.7% (inactive); in assay [6] (setting [9]), 86.2%; in assay [6] (setting [10]), 94.7%. Besides, the Her2 level in assay [2] is 111% (inactive). The differential viability (reversal) in assay [6] (H69AR cells + 2 uM doxorubicin) is 8.45% (inactive). Further, the inhibition in assay [7] was -3.2% (inactive); in assay [8], -3.93% (inactive).
For `O=C(CSc1nnc(CNC(=O)c2cccs2)o1)NCCc1ccccc1`, the viability in assay [1] is 104%; in assay [3] it was 104% (inactive); in assay [4], 92.4% (inactive); in assay [5], 101% (inactive); in assay [6] (setting [9]), 98.6%; in assay [6] (setting [10]), 101%. In addition, the Her2 level in assay [2] is 103% (inactive). In assay [6] (H69AR cells + 2 uM doxorubicin), the differential viability (reversal) is 2.05% (inactive). Also, the values for the inhibition in assay [7] and in assay [8] were -0.9% (inactive) and -3% (inactive), respectively.
Consider `CCOC(=O)c1ccc(N2C(=O)CC(N3CCN(C/C=C/c4ccccc4)CC3)C2=O)cc1` (stereo not given), for which the viability in assay [1] was 84%; in assay [3], 84% (inactive); in assay [4], 91.4% (inactive); in assay [5] it was 84.3% (inactive); in assay [6] (setting [9]) it was 85.9%; in assay [6] (setting [10]), 84.3%. In assay [2], the Her2 level was 91.5% (inactive). The differential viability (reversal) in assay [6] (H69AR cells + 2 uM doxorubicin) is -1.62% (inactive). Further, the figures for the inhibition in assay [7] and in assay [8] were -0.64% (inactive) and -2.5% (inactive), respectively.
For the compound `O=C1OC2(c3ccccc3)C3CCCC2C13`, the viability is 100% in assay [1]; 100% (inactive) in assay [3]; 97.3% (inactive) in assay [4]; 100% (inactive) in assay [5]; 92.4% in assay [6] (setting [9]); 100% in assay [6] (setting [10]). The Her2 level in assay [2] was 120% (inactive). Also, the differential viability (reversal) in assay [6] (H69AR cells + 2 uM doxorubicin) was 7.76% (inactive). The values for the inhibition in assay [7] and in assay [8] were -6.44% (inactive) and 5.87% (inactive), respectively.
For `COc1ccc(N2CCN(C(c3cccs3)C(C)NC(=O)c3ccco3)CC2)cc1` (stereo not given), the viability is 90% in assay [1]; 90% (inactive) in assay [3]; 82.1% (inactive) in assay [4]; 86.3% (inactive) in assay [5]; 90.3% in assay [6] (setting [9]); 86.3% in assay [6] (setting [10]). In assay [2], the Her2 level is 76.5% (inactive). Besides, the differential viability (reversal) in assay [6] (H69AR cells + 2 uM doxorubicin) was -4.01% (inactive). Also, the inhibition in assay [7] is -4.53% (inactive); in assay [8], -0.16% (inactive).
As to `CCOC(=O)N1CCC(N2C(=O)c3ccc(C(=O)NCc4ccco4)cc3C2=O)CC1`, the viability in assay [1] was 95.5%; in assay [3], 95.5% (inactive); in assay [4], 79.6% (inactive); in assay [5] it was 85.9% (inactive); in assay [6] (setting [9]) it was 81%; in assay [6] (setting [10]) it was 85.9%. Besides, in assay [2], the Her2 level was 94% (inactive). The differential viability (reversal) in assay [6] (H69AR cells + 2 uM doxorubicin) is 4.97% (inactive). For the same compound, the inhibition in assay [7] is 0% (inactive); in assay [8] it was -0.17% (inactive).
As to `CCN(CC)c1nc2nonc2nc1N(CC)CC`, the viability in assay [1] is 101%; in assay [3] it was 101% (inactive); in assay [4], 110% (inactive); in assay [5], 104% (inactive); in assay [6] (setting [9]), 99.2%; in assay [6] (setting [10]), 104%. In addition, in assay [2], the Her2 level was 92% (inactive). Besides, the differential viability (reversal) in assay [6] (H69AR cells + 2 uM doxorubicin) is 4.4% (inactive). Besides, the figures for the inhibition in assay [7] and in assay [8] were -6.53% (inactive) and 3.17% (inactive), respectively.
As to `O=C(CSc1nnc(COc2ccc(Cl)cc2)o1)N1CCN(c2ccccc2)CC1`, the viability in assay [1] was 100%; in assay [3], 100% (inactive); in assay [4], 57% (inactive); in assay [5], 90.2% (inactive); in assay [6] (setting [9]), 92.4%; in assay [6] (setting [10]), 90.2%. Further, the Her2 level in assay [2] was 83% (inactive). For the same compound, the differential viability (reversal) in assay [6] (H69AR cells + 2 uM doxorubicin) was -2.18% (inactive). The inhibition is -3.2% (inactive) in assay [7] and 3.11% (inactive) in assay [8].
As to `CCOC(=O)c1ccc(Oc2cc(C)nc(SC)n2)cc1`, the viability in assay [1] is 88.5%; in assay [3], 88.5% (inactive); in assay [4], 36.8% (inactive); in assay [5], 16.5% (active); in assay [6] (setting [9]) it was 68.5%; in assay [6] (setting [10]), 16.5%. Besides, in assay [2], the Her2 level was 99% (inactive). Moreover, the differential viability (reversal) in assay [6] (H69AR cells + 2 uM doxorubicin) was -52% (inactive). Further, the figures for the inhibition in assay [7] and in assay [8] were -5.54% (inactive) and 2.3% (inactive), respectively.

Source of the values: PubChem BioAssay.
